Laboratory results as given in ChEMBL document CHEMBL1126289, “Analogues of the muscarinic agent 2'-methylspiro[1-azabicyclo[2.2.2]octane-3,4'-[1,3]dioxolane]: synthesis and pharmacology” (J Med Chem, 1992).

Experiments:
Cavia porcellus [1] = species: Cavia porcellus; assay: In vitro agonistic activity on isolated guinea pig ileum; type: functional
Procedure, shortened: (§1)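 Longitudinal ileal muscle strips from male guinea pig were held in Krebs-Henseleit (pH 7.4, carbogen) at 37 °C under about 5 mN tension and recorded isometrically. Single agonist concentrations were added, with washout and rest between each. EC50 was read graphically. Emax was expressed as percent of the carbachol maximum. Low-efficacy agents were estimated from pooled curves of at least two experiments.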

Cavia porcellus [2] = species: Cavia porcellus; assay: In vitro antagonistic activity on isolated guinea pig urinary bladder; type: functional
Procedure, shortened: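 Bladder smooth-muscle strips from male guinea pigs (~300 g) in Krebs-Henseleit, pH 7.4, carbogen-gassed, 37 °C, ~5 mN resting tension, stabilized ≥45 min; isometric tension recorded. A control cumulative carbachol curve was run, then washout and ≥15 min rest. A fixed test-compound concentration was incubated 60 min before a second carbachol curve. Carbachol EC50s were read graphically and dose ratios calculated to give KB; 2–8 experiments.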

Cavia porcellus [3] = species: Cavia porcellus; assay: Maximum response relative to that elicited by carbachol in guinea pig ileum was determined; type: functional; procedure, shortened: as §1
[4] = target: T1, Muscarinic acetylcholine receptor M3 (Cavia porcellus, UniProt Q8VH26); assay: Compound was evaluated for its binding affinity against muscarinic acetylcholine receptor M3 in guinea pig parotid gland using (-)-[3H]-QNB as radioligand; type: tissue-based
Procedure, shortened: (§2)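 Male guinea pig parotid gland homogenate was prepared in 50 mM Na/K phosphate pH 7.4 with 1 mM PMSF (protein ≤0.3 mg/mL). Triplicates were incubated with 2 nM (final) (−)-[3H]QNB at 25 °C for 210 min, with nonspecific binding defined by 10 µM atropine. Samples were separated by centrifugation and counted by scintillation. Ki came from graphical IC50 corrected by the Jacobs method, from 2–3 experiments.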

[5] = target: T1, Muscarinic acetylcholine receptor M3; assay: Compound was evaluated for its binding affinity against Muscarinic acetylcholine receptor M3 in guinea pig parotid gland using (-)-[3H]-QNB as radioligand; type: tissue-based; procedure, shortened: as §2
[6] = target: T1, Muscarinic acetylcholine receptor M3; assay: Compound was evaluated for its binding affinity against muscarinic acetylcholine receptor M3 n guinea pig parotid gland using (-)-[3H]-QNB as radioligand; type: tissue-based; procedure, shortened: as §2

T1 sequence (Q8VH26 whole entry): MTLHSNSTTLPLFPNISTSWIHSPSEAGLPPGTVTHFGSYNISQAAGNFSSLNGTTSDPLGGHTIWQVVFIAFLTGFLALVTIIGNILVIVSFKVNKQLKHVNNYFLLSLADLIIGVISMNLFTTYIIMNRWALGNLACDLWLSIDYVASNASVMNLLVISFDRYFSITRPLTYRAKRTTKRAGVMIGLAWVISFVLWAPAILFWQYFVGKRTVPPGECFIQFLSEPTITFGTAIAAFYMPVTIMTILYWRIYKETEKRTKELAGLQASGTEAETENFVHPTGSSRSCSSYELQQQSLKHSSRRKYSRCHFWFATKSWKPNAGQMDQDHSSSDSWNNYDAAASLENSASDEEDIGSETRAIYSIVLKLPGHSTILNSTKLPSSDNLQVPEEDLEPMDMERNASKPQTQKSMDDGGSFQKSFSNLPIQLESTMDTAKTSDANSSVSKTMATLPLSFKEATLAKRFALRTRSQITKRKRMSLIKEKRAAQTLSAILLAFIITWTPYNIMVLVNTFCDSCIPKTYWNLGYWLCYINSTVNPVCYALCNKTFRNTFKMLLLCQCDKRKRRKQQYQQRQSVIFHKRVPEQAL

EC50 (Cavia porcellus [2]) [µM]	SMILES	EC50 (Cavia porcellus [1]) [µM]	Kb (Cavia porcellus [2]) [µM]	Emax (Cavia porcellus [3]) [%]	Ki [4] [µM]	Ki [5] [µM]	Ki [6] [µM]
	C[C@H]1CC[C@@]2(CN3CCC2CC3)O1	12	93	29	35		
	C[C@@H]1C[C@@]2(CO1)CN1CCC2CC1	12	19	7	33		
	C1OCC2(CN3CCC2CC3)O1 (stereo not given)	100	122	45	86		
	C[C@@H]1OC[C@@]2(CN3CCC2CC3)O1	17	13	24	25		
	C[C@H]1C[C@@]2(CO1)CN1CCC2CC1	150	30	25		26	
	C[C@H]1OC[C@@]2(CN3CCC2CC3)O1	6	4.8	91	15		
	C[C@@H]1CC[C@@]2(CN3CCC2CC3)O1	30	90	20		78	
	CC1(C)OCC2(CN3CCC2CC3)O1 (stereo not given)	22	41	14			39
1.7	C[N+](C)(C)CCOC(N)=O [CARBACHOL]	0.17		100			
